Results collected from several papers.
gag-pol protease: Gag-Pol polyprotein, protease (gag-pol, Human immunodeficiency virus type 1 group M subtype B, UniProt P04585)
gag-pol reverse transcriptase: Gag-Pol polyprotein, reverse transcriptase (gag-pol, Human immunodeficiency virus type 1 group M subtype B, UniProt P04585)

Structure (SMILES) | target | observed | action | technique | measurement | value
C=CCCc1c(O)cccc1C(=O)N[C@@H](Cc1ccc(OCC=C)cc1)[C@H](O)CN(CC(C)C)S(=O)(=O)c1ccc(OC)cc1 | gag-pol protease | enzyme activity | inhibitor | – | Ki | 5 nM
CC(C)[C@H](NC(=O)[C@H](CCCNC(=N)N)NC(=O)[C@H](CO)NC(=O)[C@@H](N)Cc1c[nH]c2ccccc12)C(=O)NCC(=O)N[C@@H](Cc1ccc(O)cc1)C(=O)N[C@@H](Cc1c[nH]c2ccccc12)C(N)=O | gag-pol protease | binding | – | SPR | Kd | 44600 nM
CCCc1c2c(nc3c1c(C#N)cn3C1CCCCC1)CCC2=O | gag-pol reverse transcriptase | enzyme activity | inhibitor | FRET | IC50 | > 100000 nM
COc1ccc(S(=O)(=O)N(CC(C)C)C[C@@H](O)[C@H](Cc2ccccc2)NC(=O)OC2CO[C@H]3OCC(F)(F)[C@@H]23)cc1 (stereo partly shown) | gag-pol protease | enzyme activity | inhibitor | – | Ki | 0.022 nM
CC(C)CN(C[C@@H](O)[C@H](Cc1ccccc1)NC(=O)O[C@H]1CCO[C@H]2OCC[C@H]21)S(=O)(=O)c1ccc(B(O)O)cc1 | gag-pol protease | enzyme activity | inhibitor | – | Ki | 0.0021 nM
C[C@H](Cn1cnc2c(N)ncnc21)OCP(=O)(O)O | gag-pol reverse transcriptase | enzyme activity | inhibitor | – | IC50 | 950 nM
Oc1cc2c(cc1O)C(c1ccccc1)CNCC2 (racemic) | Gag-Pol polyprotein, integrase (gag-pol, Human immunodeficiency virus type 1 group M subtype B, UniProt P04585) | enzyme activity | inhibitor | – | IC50 | > 25000 nM
O=C1c2c(O)ccc(O)c2C(=O)c2c(NCCNCCO)ccc(NCCNCCO)c21 | gag-pol reverse transcriptase | enzyme activity | inhibitor | – | IC50 | 6300 nM
CC(C)C[C@H]1C(N2CC[C@H](N3C(=O)C=C(OC(C)(C)C)[C@@H]3C)C2)=CC(=O)N1[C@H]1CCN(C2=CC(=O)N[C@H]2Cc2ccccc2)C1 | gag-pol protease | enzyme activity | inhibitor | fluorescence | IC50 | 54900 nM
COc1ccc(S(=O)(=O)N(CC(C)C)C[C@@H](O)[C@@H]2Cc3ccc(cc3)OCC=CCCc3c(O)cccc3C(=O)N2)cc1 | gag-pol protease | enzyme activity | inhibitor | – | Ki | 0.2 nM
CC(=O)c1cc2c(-c3ccc(N(C)C)cc3)c3c(nc2[nH]1)-c1ccccc1C3=O | gag-pol reverse transcriptase | enzyme activity | inhibitor | FRET | IC50 | > 10000 nM
C=CCCCCOc1ccc(C[C@H](NC(=O)c2cccc(O)c2CCC=C)[C@H](O)CN(CC(C)C)S(=O)(=O)c2ccc(OC)cc2)cc1 | gag-pol protease | enzyme activity | inhibitor | – | Ki | 30 nM
Cc1ccc(-c2cnc3c(c2)c(C#N)cn3Cc2ccccc2)cc1 | gag-pol reverse transcriptase | enzyme activity | inhibitor | FRET | IC50 | > 100000 nM
